Assay results taken from ChEMBL document CHEMBL1138008, “2-(2-[3-(pyridin-3-yloxy)phenyl]-2H-tetrazol-5-yl) pyridine: a highly potent, orally active, metabotropic glutamate subtype 5 (mGlu5) receptor antagonist” (Bioorg Med Chem Lett, 2004).

Assays:
[1] = target: T1, Metabotropic glutamate receptor 5 (Homo sapiens, UniProt P41594); experiment: Antagonistic activity against Metabotropic glutamate receptor 5 in [Ca2+] flux assay using glutamate (10 uM) as agonist; NA=Not active; assay type: functional
T1 sequence (P41594 whole entry): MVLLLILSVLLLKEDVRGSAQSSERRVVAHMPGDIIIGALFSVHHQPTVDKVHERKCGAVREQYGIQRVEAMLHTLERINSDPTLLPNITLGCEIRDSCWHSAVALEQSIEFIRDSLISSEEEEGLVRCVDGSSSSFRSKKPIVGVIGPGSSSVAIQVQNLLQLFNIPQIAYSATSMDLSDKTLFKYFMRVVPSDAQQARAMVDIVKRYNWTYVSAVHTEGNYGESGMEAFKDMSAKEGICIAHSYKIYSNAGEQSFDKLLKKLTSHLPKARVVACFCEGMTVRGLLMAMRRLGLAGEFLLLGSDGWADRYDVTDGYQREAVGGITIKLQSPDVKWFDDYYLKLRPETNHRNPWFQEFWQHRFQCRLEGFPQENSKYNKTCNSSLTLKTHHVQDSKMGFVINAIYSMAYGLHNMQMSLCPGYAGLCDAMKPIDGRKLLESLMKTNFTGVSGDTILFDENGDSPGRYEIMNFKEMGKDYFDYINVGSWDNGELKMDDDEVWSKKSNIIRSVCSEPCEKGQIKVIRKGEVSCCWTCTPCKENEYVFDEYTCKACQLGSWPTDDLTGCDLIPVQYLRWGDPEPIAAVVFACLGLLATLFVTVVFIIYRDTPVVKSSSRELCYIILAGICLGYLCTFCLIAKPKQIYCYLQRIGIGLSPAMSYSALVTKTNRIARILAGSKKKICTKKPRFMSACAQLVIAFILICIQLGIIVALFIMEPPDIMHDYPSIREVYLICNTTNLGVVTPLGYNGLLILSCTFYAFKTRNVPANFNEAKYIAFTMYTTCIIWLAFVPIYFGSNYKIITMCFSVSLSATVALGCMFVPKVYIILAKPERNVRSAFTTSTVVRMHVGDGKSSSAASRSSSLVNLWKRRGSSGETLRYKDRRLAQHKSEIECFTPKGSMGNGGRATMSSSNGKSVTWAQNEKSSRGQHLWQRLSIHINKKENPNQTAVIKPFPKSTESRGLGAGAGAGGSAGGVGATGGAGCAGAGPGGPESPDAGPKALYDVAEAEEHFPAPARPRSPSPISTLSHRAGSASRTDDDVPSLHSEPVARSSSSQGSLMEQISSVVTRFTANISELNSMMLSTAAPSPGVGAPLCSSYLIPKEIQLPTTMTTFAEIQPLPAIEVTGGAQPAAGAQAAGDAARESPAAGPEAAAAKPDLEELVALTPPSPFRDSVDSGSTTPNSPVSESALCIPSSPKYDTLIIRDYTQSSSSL
Outline: (§1)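 Functional mGlu5 antagonism was read as Ca²⁺ flux, with glutamate at 10 μM as agonist. Values come from n = 2–4 determinations, with SD < ±25%.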

[2] = target: T2, Metabotropic glutamate receptor 5 (Rattus norvegicus, UniProt P31424); experiment: Binding affinity towards Metabotropic glutamate receptor was determined by displacing [3H]3-methoxy-5-(pyridin-2-ylethynyl)pyridine from rat cortical membranes; NA=Not active
T2 sequence (P31424 whole entry): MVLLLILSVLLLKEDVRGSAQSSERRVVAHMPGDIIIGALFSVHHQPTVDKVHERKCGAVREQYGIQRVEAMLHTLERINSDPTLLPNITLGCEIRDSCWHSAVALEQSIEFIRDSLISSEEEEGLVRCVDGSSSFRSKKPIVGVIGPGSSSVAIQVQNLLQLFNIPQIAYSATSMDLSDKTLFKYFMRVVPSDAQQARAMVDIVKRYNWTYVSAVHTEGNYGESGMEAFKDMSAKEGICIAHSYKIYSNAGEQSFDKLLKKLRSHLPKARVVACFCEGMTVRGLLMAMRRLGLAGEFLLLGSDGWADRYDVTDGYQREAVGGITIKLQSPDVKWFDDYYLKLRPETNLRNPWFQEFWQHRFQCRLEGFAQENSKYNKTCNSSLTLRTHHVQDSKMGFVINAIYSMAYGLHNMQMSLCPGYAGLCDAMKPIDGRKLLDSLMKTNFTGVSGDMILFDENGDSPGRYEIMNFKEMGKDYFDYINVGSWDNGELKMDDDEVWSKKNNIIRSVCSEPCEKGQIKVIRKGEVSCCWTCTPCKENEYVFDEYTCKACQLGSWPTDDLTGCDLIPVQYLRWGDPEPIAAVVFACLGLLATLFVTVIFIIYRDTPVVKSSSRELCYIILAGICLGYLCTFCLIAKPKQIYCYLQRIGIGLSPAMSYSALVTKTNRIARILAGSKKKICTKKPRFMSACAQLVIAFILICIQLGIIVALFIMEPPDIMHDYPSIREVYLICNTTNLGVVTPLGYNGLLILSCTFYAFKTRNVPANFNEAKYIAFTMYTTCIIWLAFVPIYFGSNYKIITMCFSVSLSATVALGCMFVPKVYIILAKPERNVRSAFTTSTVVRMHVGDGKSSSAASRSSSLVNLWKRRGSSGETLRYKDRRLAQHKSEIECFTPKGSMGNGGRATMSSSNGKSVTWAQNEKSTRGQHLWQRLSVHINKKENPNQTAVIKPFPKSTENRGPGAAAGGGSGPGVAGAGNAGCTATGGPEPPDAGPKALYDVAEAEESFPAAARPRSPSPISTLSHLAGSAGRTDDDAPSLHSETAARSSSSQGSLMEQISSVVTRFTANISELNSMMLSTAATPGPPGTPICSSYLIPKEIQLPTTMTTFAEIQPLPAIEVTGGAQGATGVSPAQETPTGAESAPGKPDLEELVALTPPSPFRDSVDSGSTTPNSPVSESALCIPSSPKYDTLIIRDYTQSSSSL
Outline: (§2)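 Radioligand displacement of [³H]-3-methoxy-5-(pyridin-2-ylethynyl)pyridine used rat cortical membranes. Values come from n = 2–4 determinations, with SD < ±25%.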

[3] = target: T1, Metabotropic glutamate receptor 5; experiment: Antagonistic activity against Metabotropic glutamate receptor 5 in [Ca2+] flux assay using glutamate (10 uM) as agonist; assay type: functional; outline: as §1
[4] = Plasma level after 1 hr following 10 mg/kg dose ip; assay type: ADME, organism-based; set-up: dose 10 mg/kg, route intraperitoneal; details: rat, read-out: Level
Outline: (§3)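 Rats were dosed ip at 10 mg/kg in PEG 400/water (1:1 v/v), given as a solution or a suspension. Receptor occupancy, hippocampus drug level and plasma drug level were measured 1 h after dosing.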

[5] = target: T2, Metabotropic glutamate receptor 5; experiment: Binding affinity towards Metabotropic glutamate receptor was determined by displacing [3H]3-methoxy-5-(pyridin-2-ylethynyl)pyridine from rat cortical membranes; outline: as §2
[6] = target: Metabotropic glutamate receptor 5 (Rattus norvegicus) (UniProt P31424); experiment: Percent occupancy of the Metabotropic glutamate receptor 5 by the [3H]3-methoxy-5-(pyridin-2-ylethynyl)pyridine ligand 1 hr post-administration of 10 mg/kg compound ip; assay type: organism-based; set-up: dose 10 mg/kg; outline: as §3
Metabotropic glutamate receptor 5 (Rattus norvegicus), sequence (P31424 21-1203 limits assumed): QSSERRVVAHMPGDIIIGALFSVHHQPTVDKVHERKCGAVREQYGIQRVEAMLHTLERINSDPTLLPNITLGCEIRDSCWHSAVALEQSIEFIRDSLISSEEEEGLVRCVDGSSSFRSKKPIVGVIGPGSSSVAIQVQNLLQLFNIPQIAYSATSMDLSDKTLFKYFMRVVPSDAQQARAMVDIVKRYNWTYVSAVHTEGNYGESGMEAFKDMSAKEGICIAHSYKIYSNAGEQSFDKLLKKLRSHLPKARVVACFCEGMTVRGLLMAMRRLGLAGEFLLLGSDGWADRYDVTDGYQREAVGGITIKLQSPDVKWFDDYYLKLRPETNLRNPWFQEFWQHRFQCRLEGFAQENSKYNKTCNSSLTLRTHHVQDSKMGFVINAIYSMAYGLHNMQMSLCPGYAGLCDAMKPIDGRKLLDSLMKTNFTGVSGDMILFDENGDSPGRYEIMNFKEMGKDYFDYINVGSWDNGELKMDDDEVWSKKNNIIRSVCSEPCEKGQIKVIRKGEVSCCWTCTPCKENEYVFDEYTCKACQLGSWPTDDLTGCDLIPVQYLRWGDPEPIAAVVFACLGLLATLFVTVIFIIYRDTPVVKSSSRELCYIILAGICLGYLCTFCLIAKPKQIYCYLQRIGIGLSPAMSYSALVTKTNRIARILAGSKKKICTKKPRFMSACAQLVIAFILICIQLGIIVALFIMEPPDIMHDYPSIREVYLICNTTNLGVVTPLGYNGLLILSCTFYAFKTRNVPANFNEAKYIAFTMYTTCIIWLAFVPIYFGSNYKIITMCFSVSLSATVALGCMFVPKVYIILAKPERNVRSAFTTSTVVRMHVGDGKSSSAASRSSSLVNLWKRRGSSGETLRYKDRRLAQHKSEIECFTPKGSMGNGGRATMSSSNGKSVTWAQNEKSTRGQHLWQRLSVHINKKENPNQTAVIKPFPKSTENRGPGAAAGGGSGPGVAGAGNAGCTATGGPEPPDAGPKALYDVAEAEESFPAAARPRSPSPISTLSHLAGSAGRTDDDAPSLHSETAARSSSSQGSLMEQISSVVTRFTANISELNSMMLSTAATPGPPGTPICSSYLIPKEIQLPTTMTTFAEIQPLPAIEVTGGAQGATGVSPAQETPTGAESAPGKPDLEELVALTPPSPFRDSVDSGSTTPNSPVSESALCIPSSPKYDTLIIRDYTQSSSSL

[7] = Level in rat brain after 1 hr following 10 mg/kg dose ip; assay type: ADME, organism-based; set-up: dose 10 mg/kg, route intraperitoneal; details: read-out: Level; outline: as §3
[8] = Plasma clearance after i.v. dosing at 1 mg/kg, p.o. dosing at 1 mg/kg. In solution of PEG 400/water in monkey; assay type: ADME, organism-based; details: cercopithecidae, iv, read-out: Clp
[9] = Maximum concentration after i.v. dosing at 2 mg/kg, p.o. dosing at 10 mg/kg. In solution of PEG 400/water in rat; assay type: ADME, organism-based; details: in vivo, po
Outline: (§4)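 Rats were dosed iv at 2 mg/kg and orally at 10 mg/kg, in solution in PEG 400/water (1:1 v/v).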

[10] = Volume of distribution after i.v. dosing at 1 mg/kg, p.o. dosing at 1 mg/kg. In solution of PEG 400/water in monkey; assay type: ADME, organism-based; details: cercopithecidae, in vivo, iv
[11] = Oral bioavailability after i.v. dosing at 1 mg/kg, p.o. dosing at 1 mg/kg. In solution of PEG 400/water in monkey; assay type: ADME, organism-based; details: cercopithecidae, in vivo
[12] = Maximum concentration after i.v. dosing at 1 mg/kg, p.o. dosing at 1 mg/kg. In solution of PEG 400/water in dog; assay type: ADME, organism-based, Canis lupus familiaris; details: in vivo, po
[13] = Plasma clearance after i.v. dosing at 2 mg/kg, p.o. dosing at 10 mg/kg. In solution of PEG 400/water in rat; assay type: ADME, organism-based; details: iv, read-out: Clp; outline: as §4
[14] = Half life after i.v. dosing at 2 mg/kg, p.o. dosing at 10 mg/kg. In solution of PEG 400/water in rat; assay type: ADME, organism-based; details: in vivo; outline: as §4
[15] = Volume of distribution after i.v. dosing at 1 mg/kg, p.o. dosing at 1 mg/kg. In solution of PEG 400/water in dog; assay type: ADME, organism-based, Canis lupus familiaris; details: in vivo, iv
[16] = Maximum concentration after i.v. dosing at 1 mg/kg, p.o. dosing at 1 mg/kg. In solution of PEG 400/water in monkey; assay type: ADME, organism-based; details: cercopithecidae, in vivo, po
[17] = Volume of distribution after i.v. dosing at 2 mg/kg, p.o. dosing at 10 mg/kg. In solution of PEG 400/water in rat; assay type: ADME, organism-based; details: in vivo, iv; outline: as §4
[18] = Half life after i.v. dosing at 1 mg/kg, p.o. dosing at 1 mg/kg. In solution of PEG 400/water in monkey; assay type: ADME, organism-based; details: cercopithecidae, in vivo
[19] = Half life after i.v. dosing at 1 mg/kg, p.o. dosing at 1 mg/kg. In solution of PEG 400/water in dog; assay type: ADME, organism-based, Canis lupus familiaris; details: in vivo
[20] = Oral bioavailability after i.v. dosing at 2 mg/kg, p.o. dosing at 10 mg/kg. In solution of PEG 400/water in rat; assay type: ADME, organism-based; details: in vivo; outline: as §4
[21] = Plasma clearance after i.v. dosing at 1 mg/kg, p.o. dosing at 1 mg/kg. In solution of PEG 400/water in dog; assay type: ADME, organism-based, Canis lupus familiaris; details: iv, read-out: Clp
[22] = Oral bioavailability after i.v. dosing at 1 mg/kg, p.o. dosing at 1 mg/kg. In solution of PEG 400/water in dog; assay type: ADME, organism-based, Canis lupus familiaris; details: in vivo

Row | SMILES | IC50 [3] [nM] | concentration at 1 h [4] [µM] | Ki [5] [nM] | Occupancy [6] [%] | concentration at 1 h [7] [µM] | further results
1 | c1ccc(-c2nnn(-c3cccc(Oc4ccncc4)c3)n2)nc1 | – | – | – | – | – | IC50 [1]: Not Active; Ki [2]: Not Active
2 | c1ccc(-c2nnn(-c3ccccc3Oc3cccnc3)n2)nc1 | 1580 | – | – | – | – | –
3 | CN(c1cccnc1)c1cc(F)cc(-n2nnc(-c3ccccn3)n2)c1 | 22 | 3.5 | 30 | 58 | 4.9 | –
4 | Fc1cc(Oc2cccnc2)cc(-n2nnc(-c3ccccn3)n2)c1 | 6.7 | 7.4 | 12 | – | 6.7 | clearance [8]: 7.7 mL/min/kg; Cmax [9]: 11 µM; Vd [10]: 0.7 L/kg; bioavailability [11]: 27%; Cmax [12]: 1.4 µM; clearance [13]: 21 mL/min/kg; half-life [14]: 2.7 h; Vd [15]: 1.5 L/kg; Cmax [16]: 0.3 µM; Vd [17]: 22 L/kg; half-life [18]: 2.5 h; half-life [19]: 2.3 h; bioavailability [20]: 100%; clearance [21]: 14 mL/min/kg; bioavailability [22]: 54%
5 | Fc1cc(-n2nnc(-c3ccccn3)n2)cc(-n2ccc3cccnc32)c1 | 16 | – | 25 | – | – | –
6 | Fc1cc(Nc2cccnc2)cc(-n2nnc(-c3ccccn3)n2)c1 | 124 | – | 29 | – | – | –
7 | c1ccc(Oc2cccc(-n3nnc(-c4ccccn4)n3)c2)cc1 | 1460 | – | 617 | – | – | –
8 | c1ccc(Oc2cccc(-n3nnc(-c4ccccn4)n3)c2)nc1 | 2860 | – | 633 | – | – | –
9 | Fc1cc(Cc2cccnc2)cc(-n2nnc(-c3ccccn3)n2)c1 | 17 | 0.9 | 38 | 43 | 2.7 | –
10 | Fc1cc(Sc2cccnc2)cc(-n2nnc(-c3ccccn3)n2)c1 | 13 | 3.4 | 16 | 83 | 1.5 | –
11 | c1ccc(-c2nnn(-c3ccc(Oc4cccnc4)cc3)n2)nc1 | 737 | – | 633 | – | – | –
12 | N#Cc1cccc(-n2nnc(-c3ccccn3)n2)c1 | 73 | 13 | 186 | 96 | 12 | –
13 | c1ccc(-c2nnn(-c3cccc(Oc4cccnc4)c3)n2)nc1 | 30 | – | 59 | 60 | – | –
14 | N#Cc1cc(F)cc(-n2nnc(-c3ccccn3)n2)c1 | 3.9 | 8.7 | – | 97 | 9.7 | –
